Tested on: HeLa
Assay: Antitumor activity against human HeLa cells after 48 hrs by spectrophotometric analysis
Type: functional, cell-based
Conditions: not given
In short: (§1)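 Cancer lines were HeLa (ECACC 93021013, cervix epitheloid carcinoma) and T47D (ECACC 85102201, breast carcinoma). Cells were seeded at 10⁴ cells/mL, treated with compounds dissolved in DMSO, and incubated at 37 °C, 5% CO₂, 90% humidity for 24, 48 or 72 h. Read-out was the BrdU assay, and IC50 was calculated from dose–response curves.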

Structure (SMILES) | IC50 [µM]
O=c1c(-c2ccco2)nnc2n1CCN2c1ccccc1 | 130
O=c1c(-c2ccco2)nnc2n1CCN2c1ccccc1Cl | 110

Tested on: HeLa
Assay: Growth inhibition of human HeLa cells at 50 ug/ml after 72 hrs by spectrophotometric analysis
Type: functional
Conditions: read-out: GI
In short: (§2)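 Normal primary human skin fibroblasts (HSF), HeLa (ECACC 93021013) and T47D (ECACC 85102201) were each seeded at 10⁴ cells/mL. Compounds were predissolved in DMSO and tested at a single 50 µg/mL (about 0.14–0.18 mM). Cultures were incubated at 37 °C, 5% CO₂, 90% humidity for 24, 48 or 72 h, and percent growth inhibition was read spectrophotometrically.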

Structure (SMILES) | inhibition of growth at 50 µg/mL [%]
O=c1c(-c2ccco2)nnc2n1CCN2c1ccccc1 | 100
Cc1ccccc1N1CCn2c1nnc(-c1ccco1)c2=O | 50
Cc1ccc(N2CCn3c2nnc(-c2ccco2)c3=O)cc1 | 80
Cc1cccc(N2CCn3c2nnc(-c2ccco2)c3=O)c1C | 90
O=c1c(-c2ccco2)nnc2n1CCN2c1ccccc1Cl | 100

Tested on: not listed separately
Assay: Growth inhibition of human HSF cells at 50 ug/ml after 72 hrs by spectrophotometric analysis
Type: cell-based
Conditions: read-out: GI
In short: as §2

Structure (SMILES) | inhibition at 72 h, 50 ug/ml [%]
O=c1c(-c2ccco2)nnc2n1CCN2c1ccccc1 | 60
Cc1ccccc1N1CCn2c1nnc(-c1ccco1)c2=O | 0
Cc1ccc(N2CCn3c2nnc(-c2ccco2)c3=O)cc1 | 50
Cc1cccc(N2CCn3c2nnc(-c2ccco2)c3=O)c1C | 0
O=c1c(-c2ccco2)nnc2n1CCN2c1ccccc1Cl | 20

Tested on: not listed separately
Assay: Growth inhibition of human HSF cells at 50 ug/ml after 48 hrs by spectrophotometric analysis
Type: cell-based
Conditions: read-out: GI
In short: as §2

Structure (SMILES) | inhibition at 48 h, 50 ug/ml [%]
O=c1c(-c2ccco2)nnc2n1CCN2c1ccccc1 | 50
Cc1ccccc1N1CCn2c1nnc(-c1ccco1)c2=O | 0
Cc1ccc(N2CCn3c2nnc(-c2ccco2)c3=O)cc1 | 50
Cc1cccc(N2CCn3c2nnc(-c2ccco2)c3=O)c1C | 0
O=c1c(-c2ccco2)nnc2n1CCN2c1ccccc1Cl | 20

Tested on: HeLa
Assay: Growth inhibition of human HeLa cells at 50 ug/ml after 24 hrs by spectrophotometric analysis
Type: functional
Conditions: read-out: GI
In short: as §2

Structure (SMILES) | inhibition of growth at 50 µg/mL [%]
O=c1c(-c2ccco2)nnc2n1CCN2c1ccccc1 | 50
Cc1ccccc1N1CCn2c1nnc(-c1ccco1)c2=O | 25
Cc1ccc(N2CCn3c2nnc(-c2ccco2)c3=O)cc1 | 50
Cc1cccc(N2CCn3c2nnc(-c2ccco2)c3=O)c1C | 60
O=c1c(-c2ccco2)nnc2n1CCN2c1ccccc1Cl | 80

Tested on: T47D
Assay: Growth inhibition of human T47D cells at 50 ug/ml after 24 hrs by spectrophotometric analysis
Type: functional
Conditions: read-out: GI
In short: as §2

Structure (SMILES) | inhibition of growth at 50 µg/mL [%]
O=c1c(-c2ccco2)nnc2n1CCN2c1ccccc1 | 50
Cc1ccccc1N1CCn2c1nnc(-c1ccco1)c2=O | 25
Cc1ccc(N2CCn3c2nnc(-c2ccco2)c3=O)cc1 | 40
Cc1cccc(N2CCn3c2nnc(-c2ccco2)c3=O)c1C | 0
O=c1c(-c2ccco2)nnc2n1CCN2c1ccccc1Cl | 5

Tested on: T47D
Assay: Antitumor activity against human T47D cells after 72 hrs by spectrophotometric analysis
Type: functional, cell-based
Conditions: not given
In short: as §1

Structure (SMILES) | IC50 [µM]
O=c1c(-c2ccco2)nnc2n1CCN2c1ccccc1 | 100
O=c1c(-c2ccco2)nnc2n1CCN2c1ccccc1Cl | > 160

Tested on: T47D
Assay: Antitumor activity against human T47D cells after 48 hrs by spectrophotometric analysis
Type: functional, cell-based
Conditions: not given
In short: as §1

Structure (SMILES) | IC50 [µM]
O=c1c(-c2ccco2)nnc2n1CCN2c1ccccc1 | 110
O=c1c(-c2ccco2)nnc2n1CCN2c1ccccc1Cl | > 160

Tested on: not listed separately
Assay: Lipophilicity, log Kw of the compound in methanol-water mixture by RP-HPLC
Type: physicochemical
Conditions: not given
In short: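 Isocratic RP-HPLC on a C18 column (150 × 4.6 mm, 5 µm) at 22 °C, 1 mL/min, DAD detection. Mobile phases were methanol (30–80%), 20% acetate buffer pH 3.5 (0.2 M acetate, pH measured in aqueous solution) and 0.01 M/L octane-1-sulfonic acid sodium salt. log kw was extrapolated with the Snyder–Soczewiński equation.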

Structure (SMILES) | logKw
O=c1c(-c2ccco2)nnc2n1CCN2c1ccccc1 | 2.64
Cc1ccccc1N1CCn2c1nnc(-c1ccco1)c2=O | 2.48
Cc1ccc(N2CCn3c2nnc(-c2ccco2)c3=O)cc1 | 3.27
Cc1cccc(N2CCn3c2nnc(-c2ccco2)c3=O)c1C | 3
O=c1c(-c2ccco2)nnc2n1CCN2c1ccccc1Cl | 2.78

Tested on: T47D
Assay: Growth inhibition of human T47D cells at 50 ug/ml after 48 hrs by spectrophotometric analysis
Type: functional
Conditions: read-out: GI
In short: as §2

Structure (SMILES) | inhibition of growth at 50 µg/mL [%]
O=c1c(-c2ccco2)nnc2n1CCN2c1ccccc1 | 85
Cc1ccccc1N1CCn2c1nnc(-c1ccco1)c2=O | 50
Cc1ccc(N2CCn3c2nnc(-c2ccco2)c3=O)cc1 | 60
Cc1cccc(N2CCn3c2nnc(-c2ccco2)c3=O)c1C | 15
O=c1c(-c2ccco2)nnc2n1CCN2c1ccccc1Cl | 15

Tested on: not listed separately
Assay: Growth inhibition of human HSF cells at 50 ug/ml after 24 hrs by spectrophotometric analysis
Type: cell-based
Conditions: read-out: GI
In short: as §2

Structure (SMILES) | inhibition at 24 h, 50 ug/ml [%]
O=c1c(-c2ccco2)nnc2n1CCN2c1ccccc1 | 50
Cc1ccccc1N1CCn2c1nnc(-c1ccco1)c2=O | 0
Cc1ccc(N2CCn3c2nnc(-c2ccco2)c3=O)cc1 | 30
Cc1cccc(N2CCn3c2nnc(-c2ccco2)c3=O)c1C | 0
O=c1c(-c2ccco2)nnc2n1CCN2c1ccccc1Cl | 10

Tested on: HeLa
Assay: Growth inhibition of human HeLa cells at 50 ug/ml after 48 hrs by spectrophotometric analysis
Type: functional
Conditions: read-out: GI
In short: as §2

Structure (SMILES) | inhibition of growth at 50 µg/mL [%]
O=c1c(-c2ccco2)nnc2n1CCN2c1ccccc1 | 75
Cc1ccccc1N1CCn2c1nnc(-c1ccco1)c2=O | 25
Cc1ccc(N2CCn3c2nnc(-c2ccco2)c3=O)cc1 | 50
Cc1cccc(N2CCn3c2nnc(-c2ccco2)c3=O)c1C | 75
O=c1c(-c2ccco2)nnc2n1CCN2c1ccccc1Cl | 80

Tested on: T47D
Assay: Growth inhibition of human T47D cells at 50 ug/ml after 72 hrs by spectrophotometric analysis
Type: functional
Conditions: read-out: GI
In short: as §2

Structure (SMILES) | inhibition of growth at 50 µg/mL [%]
O=c1c(-c2ccco2)nnc2n1CCN2c1ccccc1 | 95
Cc1ccccc1N1CCn2c1nnc(-c1ccco1)c2=O | 75
Cc1ccc(N2CCn3c2nnc(-c2ccco2)c3=O)cc1 | 80
Cc1cccc(N2CCn3c2nnc(-c2ccco2)c3=O)c1C | 25
O=c1c(-c2ccco2)nnc2n1CCN2c1ccccc1Cl | 25

Tested on: HeLa
Assay: Antitumor activity against human HeLa cells after 24 hrs by spectrophotometric analysis
Type: functional, cell-based
Conditions: not given
In short: as §1

Structure (SMILES) | IC50 [µM]
O=c1c(-c2ccco2)nnc2n1CCN2c1ccccc1 | 180
O=c1c(-c2ccco2)nnc2n1CCN2c1ccccc1Cl | 110

Tested on: HeLa
Assay: Antitumor activity against human HeLa cells after 72 hrs by spectrophotometric analysis
Type: functional, cell-based
Conditions: not given
In short: as §1

Structure (SMILES) | IC50 [µM]
O=c1c(-c2ccco2)nnc2n1CCN2c1ccccc1 | 100
O=c1c(-c2ccco2)nnc2n1CCN2c1ccccc1Cl | 90

Tested on: T47D
Assay: Antitumor activity against human T47D cells after 24 hrs by spectrophotometric analysis
Type: functional, cell-based
Conditions: not given
In short: as §1

Structure (SMILES) | IC50 [µM]
O=c1c(-c2ccco2)nnc2n1CCN2c1ccccc1 | 180
O=c1c(-c2ccco2)nnc2n1CCN2c1ccccc1Cl | > 160

Source: ChEMBL document CHEMBL1817573, “Synthesis, structure elucidation, determination of the lipophilicity and identification of antitumour activities in vitro of novel 3-(2-furanyl)-8-aryl-7,8-dihydroimidazo[2,1-c][1,2,4]triazin-4(6H)-ones with a low cytotoxicity towards normal human skin fibroblast cells” (Bioorg Med Chem, 2011)
